Experimental data as given in BindingDB's records for doi:10.1021/jm001008m (University of The Saarland, 2000).

Key:
[1] = target: T1, Steroid 17-alpha-hydroxylase/17,20 lyase (Homo sapiens, UniProt P05093); assay: Evaluated for the inhibitory activity towards Cytochrome P450 17 human enzyme using testicular microsome at 25 uM of substrate (progesterone)
T1 sequence (P05093 whole entry): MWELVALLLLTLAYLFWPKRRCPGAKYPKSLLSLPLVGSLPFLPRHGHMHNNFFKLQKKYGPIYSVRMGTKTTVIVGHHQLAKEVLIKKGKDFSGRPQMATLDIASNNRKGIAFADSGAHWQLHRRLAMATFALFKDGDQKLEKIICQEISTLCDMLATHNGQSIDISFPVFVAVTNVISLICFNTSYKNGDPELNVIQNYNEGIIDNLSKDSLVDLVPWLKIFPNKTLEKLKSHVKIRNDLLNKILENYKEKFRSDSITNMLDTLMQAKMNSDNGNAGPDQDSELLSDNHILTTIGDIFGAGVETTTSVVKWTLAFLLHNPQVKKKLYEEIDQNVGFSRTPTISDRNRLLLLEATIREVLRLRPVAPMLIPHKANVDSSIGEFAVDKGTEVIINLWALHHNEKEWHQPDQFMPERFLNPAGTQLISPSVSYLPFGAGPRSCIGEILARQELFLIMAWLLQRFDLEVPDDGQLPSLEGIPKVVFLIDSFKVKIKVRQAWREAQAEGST

[2] = target: T2, Steroid 17-alpha-hydroxylase/17,20 lyase (Rattus norvegicus, UniProt P11715); assay: Evaluated for the inhibitory activity towards Cytochrome P450 17 rat enzyme using testicular microsome at 25 uM of substrate (progesterone)
T2 sequence (P11715 whole entry): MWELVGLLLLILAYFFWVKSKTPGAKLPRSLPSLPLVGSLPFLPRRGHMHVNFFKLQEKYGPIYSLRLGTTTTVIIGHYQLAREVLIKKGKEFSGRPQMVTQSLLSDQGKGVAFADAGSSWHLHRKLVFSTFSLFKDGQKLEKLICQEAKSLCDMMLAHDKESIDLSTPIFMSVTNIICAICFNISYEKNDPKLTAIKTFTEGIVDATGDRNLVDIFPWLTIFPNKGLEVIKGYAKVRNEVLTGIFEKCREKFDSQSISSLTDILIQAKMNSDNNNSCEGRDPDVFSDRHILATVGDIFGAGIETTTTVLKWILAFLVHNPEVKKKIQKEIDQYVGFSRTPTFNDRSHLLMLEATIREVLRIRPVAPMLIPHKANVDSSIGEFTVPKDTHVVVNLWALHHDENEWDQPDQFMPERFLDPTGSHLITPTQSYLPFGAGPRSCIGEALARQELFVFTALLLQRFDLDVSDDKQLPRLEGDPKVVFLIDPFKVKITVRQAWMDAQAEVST
How it was run: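 Testicular microsomes (human for human enzyme, rat for rat enzyme) incubated with progesterone substrate at 25 µM; product measured by RP-HPLC with UV detection. IC50 = concentration giving 50% inhibition, mean of at least two experiments.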

[3] = target: T3, 3-oxo-5-alpha-steroid 4-dehydrogenase 2 (Homo sapiens, UniProt P31213); assay: Evaluated for the inhibitory activity against human steroid 5-alpha-reductase type 2 from human BPH tissue at 210 nM of testosterone
T3 sequence (P31213 whole entry): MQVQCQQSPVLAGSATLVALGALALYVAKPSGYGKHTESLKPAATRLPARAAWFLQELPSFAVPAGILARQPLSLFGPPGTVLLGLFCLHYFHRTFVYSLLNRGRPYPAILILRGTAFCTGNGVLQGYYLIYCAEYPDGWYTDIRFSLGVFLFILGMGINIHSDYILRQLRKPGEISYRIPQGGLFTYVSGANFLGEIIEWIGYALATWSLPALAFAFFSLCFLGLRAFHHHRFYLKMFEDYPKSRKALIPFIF
How it was run: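 Enzyme from prostate homogenate of BPH patients, assayed at pH 5.5 with radiolabeled testosterone at 210 nM; product separated by HPLC. IC50 taken as inhibitor concentration giving 50% inhibition; mean of at least two experiments.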

CC(N=O)[C@H]1CCC2C3CCC4=CC(=O)CCC4(C)C3CCC21C (stereo partly drawn) [17-(1-Hydroxyimino-ethyl)-10,13-dimethyl-1,2,6,7,8,9,10,11,12,13,14,15,16,17-tetradecahydro-cyclopenta[a]phenanthren-3-one]
IC50 [1]: > 2.5 µM
IC50 [2]: > 125 µM
IC50 [3]: 0.58 µM
